From ChEMBL document CHEMBL3734706, “Syntheses and biological evaluation of C-3'-N-acyl modified taxane analogues from 1-deoxybaccatin-VI” (Eur J Med Chem, 2015)
pIC50: −log10 of the molar value.

How the values were obtained:
[1] = Cytotoxicity against human PC3 cells incubated for 72 hrs by MTT assay; format: functional, cell-based; conditions: PC-3, 72 h
In short: (§1)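 Exponentially growing human tumour cells exposed 72 h to compounds formulated in DMSO; survival read by MTT; dose–response curves over 0.001–100 μM; IC50 taken from curves.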

MDA-MB-231 [2] = assay: Cytotoxicity against human MDA-MB-231 cells incubated for 72 hrs by MTT assay; format: functional, cell-based; conditions: MDA-MB-231, 72 h; in short: as §1
MDA-MB-231 [3] = assay: Cytotoxicity against human MDA-MB-231 cells assessed as inhibition of cell survival upto 100 uM incubated for 72 hrs by MTT assay relative to control; format: functional; in short: as §1
[4] = Cytotoxicity against human PC3 cells assessed as inhibition of cell survival upto 100 uM incubated for 72 hrs by MTT assay relative to control; format: functional, PC-3; in short: as §1
[5] = Cytotoxicity against human HCT116 cells assessed as decrease in cell protein incubated for 48 hrs; format: functional, cell-based; conditions: HCT-116, 48 h
HepG2 = assay: Cytotoxicity against human HepG2 cells incubated for 48 hrs by CCK-8 assay; format: functional, cell-based; conditions: HepG2, 48 h
In short: (§2)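 Growing human tumour cells exposed to compounds for 48 h; viability read by CCK-8; IC50 determined.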

[6] = Cytotoxicity against human H460 cells incubated for 48 hrs by CCK-8 assay; format: functional, cell-based; conditions: NCI-H460, 48 h; in short: as §2
A549 = assay: Cytotoxicity against human A549 cells; format: functional, cell-based

Row | Compound | pIC50 [1] | pIC50 (MDA-MB-231 [2]) | inhibition (INH) (MDA-MB-231 [3]) | inhibition (INH) [4] | pIC50 [5] | pIC50 (HepG2) | pIC50 [6] | pIC50 (A549)
1 | CCCCCC(=O)N[C@@H](c1ccccc1)[C@@H](O)C(=O)O[C@H]1CC2[C@@H](OC(=O)c3ccccc3)[C@@H]3[C@]4(OC(C)=O)CO[C@@H]4C[C@H](O)[C@@]3(C)[C@@H](O)[C@H](O)C(=C1C)C2(C)C (stereo not given in full) | 8.00 | > 9.00 | 40% | 40% |  |  |  | 
2 | CC(=O)OC1[C@H](OC(C)=O)C2=C(C)[C@@H](OC(=O)[C@H](O)[C@@H](NC(=O)c3ccccc3)c3ccccc3)CC([C@@H](OC(=O)c3ccccc3)[C@@H]3[C@]4(OC(C)=O)CO[C@@H]4C[C@H](OC(C)=O)[C@@]13C)C2(C)C (stereo not given in full) |  |  |  |  | 7.50 |  |  | 
3 | CC(=O)O[C@@]12CO[C@@H]1C[C@H](O)[C@]1(C)[C@@H]2[C@H](OC(=O)c2ccccc2)C2C[C@H](OC(=O)[C@H](O)[C@@H](NC(=O)c3cc4ccccc4o3)c3ccccc3)C(C)=C([C@@H](O)[C@@H]1O)C2(C)C (stereo not given in full) | 7.15 | 7.70 | 90% | 90% |  |  |  | 
4 | COc1ccc(C(=O)N[C@@H](c2ccccc2)[C@@H](O)C(=O)O[C@H]2CC3[C@@H](OC(=O)c4ccccc4)[C@@H]4[C@]5(OC(C)=O)CO[C@@H]5C[C@H](O)[C@@]4(C)[C@@H](O)[C@H](O)C(=C2C)C3(C)C)cc1 (stereo not given in full) | 8.00 | > 9.00 | 90% | 90% |  | 6.25 | 6.70 | 
5 | CC(=O)O[C@@]12CO[C@@H]1C[C@H](O)[C@]1(C)[C@@H]2[C@H](OC(=O)c2ccccc2)C2C[C@H](OC(=O)[C@H](O)[C@@H](NC(=O)c3cccs3)c3ccccc3)C(C)=C([C@@H](O)[C@@H]1O)C2(C)C (stereo not given in full) | 5.79 | 5.90 | 90% | 90% |  |  |  | 
6 | CC(=O)O[C@@]12CO[C@@H]1C[C@H](O)[C@]1(C)[C@@H]2[C@H](OC(=O)c2ccccc2)C2C[C@H](OC(=O)[C@H](O)[C@@H](NC(=O)c3ccco3)c3ccccc3)C(C)=C([C@@H](O)[C@@H]1O)C2(C)C (stereo not given in full) | 8.40 | > 9.00 | 90% | 90% |  | 5.69 | 6.54 | 
7 | CC(=O)O[C@H]1C(=O)[C@]2(C)[C@@H](OC(C)=O)C[C@H]3OC[C@@]3(OC(C)=O)[C@H]2[C@H](OC(=O)c2ccccc2)C2C[C@H](OC(=O)[C@H](O)[C@@H](NC(=O)c3ccccc3)c3ccccc3)C(C)=C1C2(C)C (stereo not given in full) |  |  |  |  |  |  |  | 7.21
8 | CC(=O)O[C@H]1C(=O)[C@@]2(C)[C@H]([C@H](OC(=O)c3ccccc3)[C@]3(O)C[C@H](OC(=O)[C@H](O)[C@@H](NC(=O)c4ccccc4)c4ccccc4)C(C)=C1C3(C)C)[C@]1(OC(C)=O)CO[C@@H]1C[C@@H]2O [PACLITAXEL] | > 9.00 | > 9.00 | 40% | 40% | 8.55 | 5.91 | 5.37 | 
9 | CC(=O)O[C@@]12CO[C@@H]1C[C@H](O)[C@]1(C)[C@@H]2[C@H](OC(=O)c2ccccc2)C2C[C@H](OC(=O)[C@H](O)[C@@H](NC(=O)c3ccc(CCl)cc3)c3ccccc3)C(C)=C([C@@H](O)[C@@H]1O)C2(C)C (stereo not given in full) | 7.05 | 7.52 | 90% | 90% |  |  |  | 
10 | CC(=O)O[C@@]12CO[C@@H]1C[C@H](O)[C@]1(C)[C@@H]2[C@H](OC(=O)c2ccccc2)C2C[C@H](OC(=O)[C@H](O)[C@@H](NC(=O)c3ccc(F)cc3)c3ccccc3)C(C)=C([C@@H](O)[C@@H]1O)C2(C)C (stereo not given in full) | 7.70 | > 9.00 | 90% | 90% |  |  |  | 
11 | CCCCCC(=O)N[C@@H](c1ccccc1)[C@@H](O)C(=O)O[C@H]1CC2[C@@H](OC(=O)c3ccccc3)[C@@H]3[C@]4(OC(C)=O)CO[C@@H]4C[C@H](OC(C)=O)[C@@]3(C)C(=O)[C@H](OC(C)=O)C(=C1C)C2(C)C (stereo not given in full) | 6.48 | 6.57 |  |  |  |  |  | 
12 | CCCCCC(=O)N[C@@H](c1ccccc1)[C@@H](O)C(=O)O[C@H]1CC2[C@@H](OC(=O)c3ccccc3)[C@@H]3[C@]4(OC(C)=O)CO[C@@H]4C[C@H](O)[C@@]3(C)[C@H]3OC(C)(C)O[C@@H]3C(=C1C)C2(C)C (stereo not given in full) | 6.68 | 8.00 |  |  |  |  |  | 
